According to ChEMBL document CHEMBL2311435, “Development of 18F-labeled picolinamide probes for PET imaging of malignant melanoma” (J Med Chem, 2013):

Legend:
Nucleic Acid [1] = experiment: Ratio of drug uptake in tumor to lungs of C57BL/6 mouse xenografted with mouse B16F10 cells at 3.7 MBq, iv after 2 hrs by gamma-scintillation counting analysis; format: ADME, organism-based, B16-F10; settings: in vivo
How it was run: (§1)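 Same subcutaneous B16F10 model and tail-vein dose of about 3.7 MBq (100 μCi), n = 4 per group. Dissection at 1 or 2 h p.i. Gamma-counter %ID/g of tumor divided by that of blood, lung, liver or muscle, given as mean ± SD.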

Nucleic Acid [2] = experiment: Ratio of drug uptake in tumor to lungs of C57BL/6 mouse xenografted with mouse B16F10 cells at 3.7 MBq, iv after 1 hr by gamma-scintillation counting analysis; format: ADME, organism-based, B16-F10; settings: in vivo; how it was run: as §1
Bone [3] = experiment: Biodistribution in bone of C57BL/6 mouse xenografted with mouse B16F10 cells at 3.7 MBq, iv after 1 hr by gamma-scintillation counting analysis; format: ADME, organism-based, Bone element, B16-F10; settings: in vivo
How it was run: (§2)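 1.0 × 10^6 B16F10 cells in PBS injected subcutaneously into the right shoulder of C57BL/6 mice, grown to 0.5 cm (~10 day). Tail-vein injection of about 3.7 MBq (100 μCi) 18F probe in PBS (0.1 M, pH 7.4). Killed at 1.0 or 2.0 h p.i. (n = 4 per group). Tissues excised, weighed and gamma-counted; uptake expressed as %ID/g, mean ± SD.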

Zone of skin [4] = experiment: Biodistribution in skin of C57BL/6 mouse xenografted with mouse B16F10 cells at 3.7 MBq, iv after 2 hrs by gamma-scintillation counting analysis; format: ADME, organism-based, B16-F10; settings: in vivo; how it was run: as §2
Muscle tissue [5] = experiment: Biodistribution in muscle of C57BL/6 mouse xenografted with mouse B16F10 cells at 3.7 MBq, iv after 1 hr by gamma-scintillation counting analysis; format: ADME, organism-based, B16-F10; settings: in vivo; how it was run: as §2
Pancreas [6] = experiment: Biodistribution in pancreas of C57BL/6 mouse xenografted with mouse B16F10 cells at 3.7 MBq, iv after 1 hr by gamma-scintillation counting analysis; format: ADME, organism-based, B16-F10; settings: in vivo; how it was run: as §2
Mus musculus [7] = experiment: Biodistribution in lungs of C57BL/6 mouse xenografted with mouse B16F10 cells at 3.7 MBq, iv after 2 hrs by gamma-scintillation counting analysis; format: ADME, organism-based, Lung, B16-F10; settings: in vivo; how it was run: as §2
Stomach [8] = experiment: Biodistribution in stomach of C57BL/6 mouse xenografted with mouse B16F10 cells at 3.7 MBq, iv after 2 hrs by gamma-scintillation counting analysis; format: ADME, organism-based, B16-F10; settings: in vivo; how it was run: as §2
Kidney [9] = experiment: Biodistribution in kidney of C57BL/6 mouse xenografted with mouse B16F10 cells at 3.7 MBq, iv after 2 hrs by gamma-scintillation counting analysis; format: ADME, organism-based, B16-F10; settings: in vivo; how it was run: as §2
Liver [10] = experiment: Biodistribution in liver of C57BL/6 mouse xenografted with mouse B16F10 cells at 3.7 MBq, iv after 2 hrs by gamma-scintillation counting analysis; format: ADME, organism-based, B16-F10; settings: in vivo; how it was run: as §2
Blood [11] = experiment: Biodistribution in blood of C57BL/6 mouse xenografted with mouse B16F10 cells at 3.7 MBq, iv after 1 hr by gamma-scintillation counting analysis; format: ADME, organism-based, B16-F10; settings: in vivo; how it was run: as §2
Kidney [12] = experiment: Biodistribution in kidney of C57BL/6 mouse xenografted with mouse B16F10 cells at 3.7 MBq, iv after 1 hr by gamma-scintillation counting analysis; format: ADME, organism-based, B16-F10; settings: in vivo; how it was run: as §2
Mus musculus [13] = experiment: Biodistribution in tumor of C57BL/6 mouse xenografted with mouse B16F10 cells at 3.7 MBq, iv after 2 hrs by gamma-scintillation counting analysis; format: ADME, organism-based, Neoplasm, B16-F10; settings: in vivo; how it was run: as §2
Zone of skin [14] = experiment: Biodistribution in skin of C57BL/6 mouse xenografted with mouse B16F10 cells at 3.7 MBq, iv after 1 hr by gamma-scintillation counting analysis; format: ADME, organism-based, B16-F10; settings: in vivo; how it was run: as §2
Spleen [15] = experiment: Biodistribution in spleen of C57BL/6 mouse xenografted with mouse B16F10 cells at 3.7 MBq, iv after 2 hrs by gamma-scintillation counting analysis; format: ADME, organism-based, B16-F10; settings: in vivo; how it was run: as §2
Heart [16] = experiment: Biodistribution in heart of C57BL/6 mouse xenografted with mouse B16F10 cells at 3.7 MBq, iv after 1 hr by gamma-scintillation counting analysis; format: ADME, organism-based, B16-F10; settings: in vivo; how it was run: as §2
[17] = Drug uptake in tumor of C57BL/6 mouse xenografted with mouse B16F10 cells at 3.7 MBq, iv after 0.5 hrs by PET imaging analysis; format: ADME, organism-based, Neoplasm, B16-F10; settings: in vivo
How it was run: (§3)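 Static small-animal PET at 0.5, 1 and 2 h after tail-vein injection of ~3.7 MBq (100 μCi) into B16F10-bearing C57BL/6 mice (n = 4 per probe). Isoflurane anesthesia, 5% induction and 2% maintenance in O2. Decay-corrected images. ROI-derived %ID/g assumes 1 g/ml density, without attenuation correction. Mean ± SD.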

Blood [18] = experiment: Biodistribution in blood of C57BL/6 mouse xenografted with mouse B16F10 cells at 3.7 MBq, iv after 2 hrs by gamma-scintillation counting analysis; format: ADME, organism-based, B16-F10; settings: in vivo; how it was run: as §2
Bone [19] = experiment: Biodistribution in bone of C57BL/6 mouse xenografted with mouse B16F10 cells at 3.7 MBq, iv after 2 hrs by gamma-scintillation counting analysis; format: ADME, organism-based, Bone element, B16-F10; settings: in vivo; how it was run: as §2
Mus musculus [20] = experiment: Biodistribution in tumor of C57BL/6 mouse xenografted with mouse B16F10 cells at 3.7 MBq, iv after 1 hr by gamma-scintillation counting analysis; format: ADME, organism-based, Neoplasm, B16-F10; settings: in vivo; how it was run: as §2
[21] = Drug uptake in tumor of C57BL/6 mouse xenografted with mouse B16F10 cells at 3.7 MBq, iv after 2 hrs by PET imaging analysis; format: ADME, organism-based, Neoplasm, B16-F10; settings: in vivo; how it was run: as §3
Nucleic Acid [22] = experiment: Ratio of drug uptake in tumor to liver of C57BL/6 mouse xenografted with mouse B16F10 cells at 3.7 MBq, iv after 1 hr by gamma-scintillation counting analysis; format: ADME, organism-based, B16-F10; settings: in vivo; how it was run: as §1
Pancreas [23] = experiment: Biodistribution in pancreas of C57BL/6 mouse xenografted with mouse B16F10 cells at 3.7 MBq, iv after 2 hrs by gamma-scintillation counting analysis; format: ADME, organism-based, B16-F10; settings: in vivo; how it was run: as §2
Mus musculus [24] = experiment: Biodistribution in eye of C57BL/6 mouse xenografted with mouse B16F10 cells at 3.7 MBq, iv after 1 hr by gamma-scintillation counting analysis; format: ADME, organism-based, B16-F10; settings: in vivo; how it was run: as §2
Intestine [25] = experiment: Biodistribution in intestine of C57BL/6 mouse xenografted with mouse B16F10 cells at 3.7 MBq, iv after 1 hr by gamma-scintillation counting analysis; format: ADME, organism-based, B16-F10; settings: in vivo; how it was run: as §2
Spleen [26] = experiment: Biodistribution in spleen of C57BL/6 mouse xenografted with mouse B16F10 cells at 3.7 MBq, iv after 1 hr by gamma-scintillation counting analysis; format: ADME, organism-based, B16-F10; settings: in vivo; how it was run: as §2
Nucleic Acid [27] = experiment: Ratio of drug uptake in tumor to blood of C57BL/6 mouse xenografted with mouse B16F10 cells at 3.7 MBq, iv after 2 hrs by gamma-scintillation counting analysis; format: ADME, organism-based, B16-F10; settings: tumour; how it was run: as §1
Nucleic Acid [28] = experiment: Ratio of drug uptake in tumor to liver of C57BL/6 mouse xenografted with mouse B16F10 cells at 3.7 MBq, iv after 2 hrs by gamma-scintillation counting analysis; format: ADME, organism-based, B16-F10; settings: in vivo; how it was run: as §1
Brain [29] = experiment: Biodistribution in brain of C57BL/6 mouse xenografted with mouse B16F10 cells at 3.7 MBq, iv after 1 hr by gamma-scintillation counting analysis; format: ADME, organism-based, B16-F10; settings: in vivo; how it was run: as §2
[30] = Drug uptake in tumor of C57BL/6 mouse xenografted with mouse B16F10 cells at 3.7 MBq, iv after 1 hr by PET imaging analysis; format: ADME, organism-based, Neoplasm, B16-F10; settings: in vivo; how it was run: as §3
Nucleic Acid [31] = experiment: Ratio of drug uptake in tumor to blood of C57BL/6 mouse xenografted with mouse B16F10 cells at 3.7 MBq, iv after 1 hr by gamma-scintillation counting analysis; format: ADME, organism-based, B16-F10; settings: tumour; how it was run: as §1
Mus musculus [32] = experiment: Biodistribution in eye of C57BL/6 mouse xenografted with mouse B16F10 cells at 3.7 MBq, iv after 2 hrs by gamma-scintillation counting analysis; format: ADME, organism-based, B16-F10; settings: in vivo; how it was run: as §2
Mus musculus [33] = experiment: Biodistribution in lungs of C57BL/6 mouse xenografted with mouse B16F10 cells at 3.7 MBq, iv after 1 hr by gamma-scintillation counting analysis; format: ADME, organism-based, Lung, B16-F10; settings: in vivo; how it was run: as §2
Liver [34] = experiment: Biodistribution in liver of C57BL/6 mouse xenografted with mouse B16F10 cells at 3.7 MBq, iv after 1 hr by gamma-scintillation counting analysis; format: ADME, organism-based, B16-F10; settings: in vivo; how it was run: as §2
Brain [35] = experiment: Biodistribution in brain of C57BL/6 mouse xenografted with mouse B16F10 cells at 3.7 MBq, iv after 2 hrs by gamma-scintillation counting analysis; format: ADME, organism-based, B16-F10; settings: in vivo; how it was run: as §2
Muscle tissue [36] = experiment: Biodistribution in muscle of C57BL/6 mouse xenografted with mouse B16F10 cells at 3.7 MBq, iv after 2 hrs by gamma-scintillation counting analysis; format: ADME, organism-based, B16-F10; settings: in vivo; how it was run: as §2
Nucleic Acid [37] = experiment: Ratio of drug uptake in tumor to muscle of C57BL/6 mouse xenografted with mouse B16F10 cells at 3.7 MBq, iv after 1 hr by gamma-scintillation counting analysis; format: ADME, organism-based, B16-F10; settings: in vivo; how it was run: as §1
Nucleic Acid [38] = experiment: Ratio of drug uptake in tumor to muscle of C57BL/6 mouse xenografted with mouse B16F10 cells at 3.7 MBq, iv after 2 hrs by gamma-scintillation counting analysis; format: ADME, organism-based, B16-F10; settings: in vivo; how it was run: as §1
Heart [39] = experiment: Biodistribution in heart of C57BL/6 mouse xenografted with mouse B16F10 cells at 3.7 MBq, iv after 2 hrs by gamma-scintillation counting analysis; format: ADME, organism-based, B16-F10; settings: in vivo; how it was run: as §2
Intestine [40] = experiment: Biodistribution in intestine of C57BL/6 mouse xenografted with mouse B16F10 cells at 3.7 MBq, iv after 2 hrs by gamma-scintillation counting analysis; format: ADME, organism-based, B16-F10; settings: in vivo; how it was run: as §2
Stomach [41] = experiment: Biodistribution in stomach of C57BL/6 mouse xenografted with mouse B16F10 cells at 3.7 MBq, iv after 1 hr by gamma-scintillation counting analysis; format: ADME, organism-based, B16-F10; settings: in vivo; how it was run: as §2

Ratio (Nucleic Acid [1]): 10.49
Ratio (Nucleic Acid [2]): 6.23
Drug uptake (Bone [3]): 3.48 % ID/g
Drug uptake (Zone of skin [4]): 0.71 % ID/g
Drug uptake (Muscle tissue [5]): 1.11 % ID/g
Drug uptake (Pancreas [6]): 3.58 % ID/g
Drug uptake (Mus musculus [7]): 0.92 % ID/g
Drug uptake (Stomach [8]): 2.27 % ID/g
Drug uptake (Kidney [9]): 1.2 % ID/g
Drug uptake (Liver [10]): 1.07 % ID/g
Drug uptake (Blood [11]): 0.46 % ID/g
Drug uptake (Kidney [12]): 5.63 % ID/g
Drug uptake (Mus musculus [13]): 9.29 % ID/g
Drug uptake (Zone of skin [14]): 2.37 % ID/g
Drug uptake (Spleen [15]): 0.56 % ID/g
Drug uptake (Heart [16]): 1.54 % ID/g
Drug uptake [17]: 7.54 % ID/g
Drug uptake (Blood [18]): 0.2 % ID/g
Drug uptake (Bone [19]): 2.12 % ID/g
Drug uptake (Mus musculus [20]): 9.54 % ID/g
Drug uptake [21]: 8.47 % ID/g
Ratio (Nucleic Acid [22]): 2.24
Drug uptake (Pancreas [23]): 0.71 % ID/g
Drug uptake (Mus musculus [24]): 34 % ID/g
Drug uptake (Intestine [25]): 3.46 % ID/g
Drug uptake (Spleen [26]): 2.88 % ID/g
Ratio (Nucleic Acid [27]): 39.2
Ratio (Nucleic Acid [28]): 7.26
Drug uptake (Brain [29]): 1.56 % ID/g
Drug uptake [30]: 7.94 % ID/g
Ratio (Nucleic Acid [31]): 20.44
Drug uptake (Mus musculus [32]): 32.23 % ID/g
Drug uptake (Mus musculus [33]): 1.52 % ID/g
Drug uptake (Liver [34]): 4.47 % ID/g
Drug uptake (Brain [35]): 0.41 % ID/g
Drug uptake (Muscle tissue [36]): 0.52 % ID/g
Ratio (Nucleic Acid [37]): 11.24
Ratio (Nucleic Acid [38]): 15.22
Drug uptake (Heart [39]): 0.4 % ID/g
Drug uptake (Intestine [40]): 0.89 % ID/g
Drug uptake (Stomach [41]): 5.03 % ID/g
SMILES: CCN(CC)CCNC(=O)c1ccc([18F])nc1
